Experimental data from ChEMBL document CHEMBL3286129, “Optimization of peptidomimetic boronates bearing a P3 bicyclic scaffold as proteasome inhibitors” (Eur J Med Chem, 2014).

What was measured:
Assay type in all cases: functional
SR = test: Growth inhibition of human SR cells
[1] = Growth inhibition of human SF539 cells
NCI-H522 = test: Growth inhibition of human NCI-H522 cells
HL-60(TB) = test: Growth inhibition of human HL-60(TB) cells
T47D = test: Growth inhibition of human T47D cells
[2] = Growth inhibition of human UO31 cells; settings: UO-31
TK-10 = test: Growth inhibition of human TK10 cells
HCT-116 = test: Growth inhibition of human HCT116 cells
HT-29 = test: Growth inhibition of human HT-29 cells
SK-MEL-5 = test: Growth inhibition of human SK-MEL-5 cells
Malme-3M = test: Growth inhibition of human MALME-3M cells
SNB-19 = test: Growth inhibition of human SNB19 cells
MDA-MB-468 = test: Growth inhibition of human MDA-MB-468 cells
[3] = Growth inhibition of human OVCAR4 cells
[4] = Cytotoxicity against human CNSC cells assessed as cell growth at 10 uM relative to control; settings: read-out: Activity
In short: (§1)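 Single-concentration screen against a panel of human cancer cell lines. Each value is the mean percent growth across the cell lines of that tumour subpanel.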

[5] = Growth inhibition of human MOLT4 cells
[6] = Growth inhibition of human HCC2998 cells; settings: HCC 2998
NCI-H226 = test: Growth inhibition of human NCI-H226 cells
NCI-H460 = test: Growth inhibition of human NCI-H460 cells
SK-MEL-28 = test: Growth inhibition of human SK-MEL-28 cells
K562 = test: Growth inhibition of human K562 cells
[7] = Cytotoxicity against human melanoma cells assessed as cell growth at 10 uM relative to control; settings: read-out: Activity; in short: as §1
CAKI-1 = test: Growth inhibition of human CAKI-1 cells
A549 = test: Growth inhibition of human A549/ATCC cells
SNB-75 = test: Growth inhibition of human SNB75 cells
SK-OV-3 = test: Growth inhibition of human SKOV3 cells
IGROV-1 = test: Growth inhibition of human IGROV1 cells
MDA-MB-231 = test: Growth inhibition of human MDA-MB-231 cells
[8] = Growth inhibition of human LOXIMVI cells; settings: LOX IMVI
MDA-MB-435 = test: Growth inhibition of human MDA-MB-435 cells
SW-620 = test: Growth inhibition of human SW620 cells
ACHN = test: Growth inhibition of human ACHN cells
[9] = Growth inhibition of human BT549 cells
[10] = Cytotoxicity against human colon cancer cells assessed as cell growth at 10 uM relative to control; settings: Cancer cell lines, read-out: Activity; in short: as §1
MCF7 = test: Growth inhibition of human MCF7 cells
[11] = Growth inhibition of human HCT15 cells
NCI-H23 = test: Growth inhibition of human NCI-H23 cells
[12] = read-out: LC50 (the source's name)

Structure (SMILES): CC(C)C[C@H](NC(=O)CCn1ccc2ccccc2c1=O)B(O)O
- GI50 (SR): 1.7 µM
- TGI (SR): 28.9 µM
- CC50 (SR; [12]): > 100 µM
- GI50 ([1]; SF-539): 1.61 µM
- TGI ([1]; SF-539): 5.62 µM
- CC50 ([1]; SF-539, read-out: LC50 (the source's name)): > 100 µM
- GI50 (NCI-H522): 2.61 µM
- LC50 (NCI-H522): > 100 µM
- TGI (NCI-H522): 8.09 µM
- GI50 (HL-60(TB)): 2.69 µM
- TGI (HL-60(TB)): 49.5 µM
- CC50 (HL-60(TB); [12]): > 100 µM
- GI50 (T47D): 3.71 µM
- TGI (T47D): 29.3 µM
- CC50 (T47D; [12]): > 100 µM
- GI50 [2]: 3.92 µM
- LC50 [2]: > 100 µM
- TGI [2]: 35.3 µM
- GI50 (TK-10): 2.93 µM
- LC50 (TK-10): > 100 µM
- TGI (TK-10): 9.8 µM
- GI50 (HCT-116): 1.55 µM
- LC50 (HCT-116): > 100 µM
- TGI (HCT-116): 19.8 µM
- GI50 (HT-29): 3.68 µM
- LC50 (HT-29): > 100 µM
- TGI (HT-29): 48.7 µM
- GI50 (SK-MEL-5): 4.3 µM
- LC50 (concentration killing 50% of cells) (SK-MEL-5): 83.7 µM
- TGI (SK-MEL-5): 19 µM
- GI50 (Malme-3M): 2.58 µM
- TGI (Malme-3M): 9.89 µM
- CC50 (Malme-3M; [12]): > 100 µM
- GI50 (SNB-19): 8.02 µM
- TGI (SNB-19): > 100 µM
- CC50 (SNB-19; [12]): > 100 µM
- GI50 (MDA-MB-468): 1.38 µM
- TGI (MDA-MB-468): 7.08 µM
- CC50 (MDA-MB-468; [12]): > 100 µM
- GI50 ([3]; OVCAR-4): 17 µM
- TGI ([3]; OVCAR-4): > 100 µM
- CC50 ([3]; OVCAR-4, read-out: LC50 (the source's name)): > 100 µM
- growth at 10 µM [4]: 52%
- GI50 ([5]; MOLT-4): 1.28 µM
- TGI ([5]; MOLT-4): 5.94 µM
- CC50 ([5]; MOLT-4, read-out: LC50 (the source's name)): > 100 µM
- GI50 [6]: 6.08 µM
- LC50 [6]: 66.4 µM
- TGI [6]: 21.3 µM
- GI50 (NCI-H226): 1.47 µM
- TGI (NCI-H226): 3.24 µM
- CC50 (NCI-H226; [12]): 7.15 µM
- GI50 (NCI-H460): 13 µM
- LC50 (NCI-H460): > 100 µM
- TGI (NCI-H460): 56.2 µM
- GI50 (SK-MEL-28): 3.27 µM
- TGI (SK-MEL-28): > 100 µM
- CC50 (SK-MEL-28; [12]): > 100 µM
- GI50 (K562): 4.97 µM
- TGI (K562): > 100 µM
- CC50 (K562; [12]): > 100 µM
- growth at 10 µM [7]: 30.5%
- GI50 (CAKI-1): 2.93 µM
- TGI (CAKI-1): 27 µM
- CC50 (CAKI-1; [12]): > 100 µM
- GI50 (A549): 8.41 µM
- TGI (A549): > 100 µM
- CC50 (A549; [12]): > 100 µM
- GI50 (SNB-75): 2.94 µM
- LC50 (SNB-75): 93.4 µM
- TGI (SNB-75): 15.9 µM
- GI50 (SK-OV-3): 4.72 µM
- LC50 (SK-OV-3): > 100 µM
- TGI (SK-OV-3): 81.3 µM
- GI50 (IGROV-1): 12.3 µM
- LC50 (IGROV-1): > 100 µM
- TGI (IGROV-1): > 100 µM
- GI50 (MDA-MB-231): 9.45 µM
- TGI (MDA-MB-231): 59.3 µM
- CC50 (MDA-MB-231; [12]): > 100 µM
- GI50 [8]: 2.11 µM
- TGI [8]: 6.78 µM
- CC50 [8, 12]: > 100 µM
- GI50 (MDA-MB-435): 1.27 µM
- TGI (MDA-MB-435): 2.81 µM
- CC50 (MDA-MB-435; [12]): 6.24 µM
- GI50 (SW-620): 3 µM
- LC50 (SW-620): 93.4 µM
- TGI (SW-620): 12 µM
- GI50 (ACHN): 1.75 µM
- TGI (ACHN): > 100 µM
- CC50 (ACHN; [12]): > 100 µM
- GI50 ([9]; BT-549): 2.21 µM
- TGI ([9]; BT-549): 17.1 µM
- CC50 ([9]; BT-549, read-out: LC50 (the source's name)): > 100 µM
- growth at 10 µM [10]: 45.1%
- GI50 (MCF7): 4.35 µM
- TGI (MCF7): > 100 µM
- CC50 (MCF7; [12]): > 100 µM
- GI50 ([11]; HCT-15): 9.57 µM
- TGI ([11]; HCT-15): > 100 µM
- CC50 ([11]; HCT-15, read-out: LC50 (the source's name)): > 100 µM
- GI50 (NCI-H23): 25.4 µM
- TGI (NCI-H23): > 100 µM
- CC50 (NCI-H23; [12]): > 100 µM
